Screens: PubChem BioAssay, Broad Institute
PDI inh – blocks human protein disulfide isomerase activity. PDI insulin aggregation turbidity, A650, 90 min. inhibition, % at 10 µM. 350,000 tested, 0.052% active;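 active = mean inhibition across replicates of 30% or more, whatever share of single replicates reach that level; inconclusive = mean inhibition below 30% while every single replicate reaches 30%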
Target sequence (P07237 whole entry, looked up): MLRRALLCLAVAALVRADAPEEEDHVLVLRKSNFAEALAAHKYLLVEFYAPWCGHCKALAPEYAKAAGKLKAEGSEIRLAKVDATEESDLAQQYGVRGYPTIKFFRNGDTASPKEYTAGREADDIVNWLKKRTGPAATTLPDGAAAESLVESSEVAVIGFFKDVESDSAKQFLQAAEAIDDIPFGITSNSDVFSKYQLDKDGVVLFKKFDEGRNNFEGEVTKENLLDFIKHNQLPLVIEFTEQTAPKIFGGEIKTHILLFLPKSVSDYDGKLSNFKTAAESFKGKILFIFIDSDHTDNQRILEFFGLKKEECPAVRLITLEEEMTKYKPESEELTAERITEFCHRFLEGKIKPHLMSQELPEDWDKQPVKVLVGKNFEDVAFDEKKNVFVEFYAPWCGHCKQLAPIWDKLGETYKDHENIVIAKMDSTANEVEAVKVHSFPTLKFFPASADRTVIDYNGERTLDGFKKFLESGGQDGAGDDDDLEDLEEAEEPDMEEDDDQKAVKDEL
ERp5 inh – inhibitors of human ERp5; Q15084; ERp5 insulin aggregation, absorbance 650 nm, 90 min; inhibition, % at 9.99 µM; 350,000 tested, 0.05% active; AID 651711;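 active = mean replicate inhibition above about 25%, with every replicate also reaching it, limit read from the data, passing the limit was not always enough; inconclusive = only one of those two criteria met; inactive = neither criterion met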
FN deposition inh – fibronectin deposition inhibition; AH1F fibroblasts, Alexa488-fibronectin deposition fluorescence, overnight; inhibition, % at 12.6 µM; 350,000 tested, 0.086% active;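 active = mean inhibition across replicates of 30% or more, regardless of how many single replicates reach that level; inconclusive = mean under 30% yet at least half of replicates reach 30%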;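 also: positive control wells lacked labelled fibronectin entirely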
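Assay system: AH1F fibroblast monolayer, labelled fibronectin deposition. Amount: 10000 cells per well. Also added: labelled fibronectin 24 nM. Compound: single-point pinned compound. Incubation: cell attachment 1 h, compound and FN exposure overnight. Detection: fluorescence after three HBSS washes, excitation 485 nm, emission 525 nm. Read-out: inhibition of fibronectin deposition signal.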
PvdQ inh – blocks Pseudomonas aeruginosa PvdQ acylase activity | 340,000 tested, 0.063% active | inhibition, % at 10 µM | purified PvdQ acylase, fluorescence plate reader | AID 488965; in the data active = inhibition above about 30%, passing the limit was not always enough; inconclusive = no clear call, values can overlap the other calls;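 also: 0% = vehicle neutral wells and 100% = reference inhibitor wells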
rRNA inh HTS – inhibitors of bacterial rRNA selective over humanized ribosomes; GFP signal change (wild-type ribosome), % (test concentration not listed); 350,000 tested, 1.6% active; E. coli WT GFP vs humanized-ribosome RFP mutants, fluorescence, 24 h; active compounds read low; DMSO median 0, no signal -100;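 active = significant combined selectivity score with lowered wild-type GFP, culture density cut under 30%, mutant RFP and density less affected; inactive = any of these conditions unmet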
Env fusion inh – blocks HIV Env-driven cell-cell fusion; HeLa-JRFL Env/CEM21 cell fusion, luciferase; inhibition, % at 12.3 µM; 360,000 tested, 1.1% active;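 active = mean replicate inhibition score of at least 50 and every replicate individually at or above 50; inconclusive = only one of the two criteria met; inactive = mean below 50 and not all replicates reaching 50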;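 also: 0% = plate neutral controls and 100% = maraviroc near 300 nM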
Active calls of the source: *; ? = inconclusive; · = no result given; ! = not confirmed by another sample; [ ] = dose if it differs, or a comment. An excerpt weighted towards active compounds, which were near 2.2% of everything screened.

SMILES	PDI inh	ERp5 inh	FN deposition inh	PvdQ inh	rRNA inh HTS	Env fusion inh
O=S(=O)(NCCC1CC1(Cl)Cl)c1ccc(Cl)cc1 (stereo unspecified)	-7	-5	-6	28	-48*	7
COC(=O)c1ccc(-n2nnnc2SC)cc1	3	·	2	-6	·	-81
O=C1C=CC(=C(c2ccc(O)cc2)c2ccc(O)cc2)C=C1	6	4	5	-4	-50*!	27
COCC(=O)N1CC2(CCN(C(=O)NC(C)C)CC2)c2c(n(C)c3cc(OC)ccc23)[C@H]1CO	·	0	·	·	0	·
CCn1c(COc2ccccc2)nnc1SCC(=O)c1cccc([N+](=O)[O-])c1	4	-4	·	-6	-24*	·
COCC(=O)N1CC2(CN(C(=O)NC(C)C)C2)c2c(n(C)c3cc(OC)ccc23)[C@@H]1CO	·	·	·	·	1	·
CCOC(=O)c1ccc(NC(=O)c2nc[nH]c2C(=O)NCCNC(=O)c2[nH]cnc2C(=O)Nc2ccc(C(=O)OCC)cc2)cc1	-10	-14	-2	-9	19	82*
CO[C@@H](CN(C)S(=O)(=O)c1ccc(Cl)cc1)[C@H](C)CN([C@@H](C)CO)S(=O)(=O)c1cccc(Cl)c1	·	3	4	·	5	74*[16.7 µM]
CCCCCCNC(=O)O[C@H]1Cn2c(=O)ccc(=O)n2[C@@H]2CN(S(=O)(=O)c3ccc(C)cc3)C[C@]12O	-1	2	6	·	-26*	6
O=C(NC1CCCCC1)c1cc([N+](=O)[O-])ccc1N1CCCC1	-14	2	5	-1	-2	-21
COc1cc(/C=C/C(=O)OCC(=O)NCCc2ccccc2)cc(OC)c1OC	-2	-2	4	-24	-22	28
CC(C)NC(=O)N(C)C[C@H]1Oc2ccc(NS(C)(=O)=O)cc2CC(=O)N([C@H](C)CO)C[C@H]1C	·	-4	·	·	1	·
Cc1ccc(S(=O)(=O)Nc2cccc(-c3ccc(N4CCCCCC4)nn3)c2)cc1	1	-3	2	-2	-23*	-68
CCCC(=O)N(Cc1cc(=O)[nH]c2ccccc12)c1cccc(C)c1	1	3	1	7	-5	16
COc1ccccc1CNc1nc(NCc2cnc(C)cn2)c2sccc2n1	-8	1	35*	·	15	-1
CC(c1ccco1)N(C(=O)C12CC3CC(CC(C3)C1)C2)c1ccccn1 (stereo unspecified)	-3	·	·	-11	·	·
CC(C)Oc1ccc2ccccc2c1C=O	10	·	·	-4	·	·
Cc1cnc(NC2=NCCC2)s1	38*	3	·	-5	3	-1
O=C(C[C@H]1C[C@@H]2c3cc(NC(=O)C4CCC4)ccc3O[C@@H]2[C@H](CO)O1)NCC(F)(F)F	·	43*	-13	·	2	-54[16.7 µM]
Cc1c(NC(=O)c2cccc(NC(=O)COc3ccccc3C#N)c2)c(=O)n(-c2ccccc2)n1C	4	-4	3	7	4	60*
Cc1cc(N2CCCC2)ccc1NC(=O)COc1cccc(C(F)(F)F)c1	3	1	·	-22	6	59*
COc1ccc(N=C2NC(=O)/C(=C\c3ccco3)S2)cc1	-2	6	-2	0	-13	-39
CN1CCN(c2nc(-c3ccc(C(C)(C)C)cc3)nc3ccccc23)CC1	0	8	-2	8	9	-229
Cc1ccc(S(=O)(=O)N[C@H]2C=C[C@@H](CC(=O)N3CCN(c4ccccc4)CC3)O[C@H]2CO)cc1	·	-1	-15	·	-5	-1[16.7 µM]
CCN1[C@H](C(=O)NCCCN(C)C)[C@@H](CO)[C@@H]2Cn3c(ccc(C4=CCCC4)c3=O)[C@@H]21	·	-6	·	·	1	·
SMILES	PDI inh	ERp5 inh	FN deposition inh	PvdQ inh	rRNA inh HTS	Env fusion inh
O=C(CCCN1C(=O)/C(=C\c2ccccc2)SC1=S)N1CCOCC1	6	1	9	2	-21*	-6
COc1ccc(-c2cc3nc[nH]c(=O)c3s2)cc1	-3	·	10	-10	·	-91
COC(=O)n1c(=O)oc2ccc(S(=O)(=O)N3CCCCC3)cc21	1	-1	3	-12	2	-6
CNC[C@@H]1OCCCC[C@@H](C)Oc2ccc(NC(=O)c3ccncc3)cc2C(=O)N([C@H](C)CO)C[C@H]1C	·	2	·	·	·	-13[16.7 µM]
COc1ccc(NC(=O)C(Cl)=C(Cl)Cl)cn1	9	0	19	-13	9	1
Cc1c(NC(=O)c2ccc(-c3ccc([N+](=O)[O-])cc3Cl)o2)c(=O)n(-c2ccccc2)n1C	-8	4	-4	2	-22*	-13
CCc1ccc(/C=C2/SC(N3CCOCC3)=NC2=O)cc1	3	7	-1	-13	-19*	-7
CCNc1ccc(C(=O)OCC)cc1NC(=O)c1cc(S(=O)(=O)N2CCOCC2)ccc1C	-6	·	-7	11	·	62*
O=C(Nc1nccs1)C(F)(F)C(F)(F)C(F)(F)C(=O)Nc1nccs1	3	0	1	12	-27*	-4
Cc1[nH]c2ccc(-c3n[nH]c(=S)n3C)cc2c1C	3	3	·	1	-16*	·
COc1cccc(C(=O)N2CCN(C(=O)c3cccc4ccccc34)CC2)c1OC	-1	·	·	-14	·	·
COc1ccc(S(=O)(=O)N(C)C[C@H]2Oc3c(NC(=O)NC(C)C)cccc3C(=O)N([C@@H](C)CO)C[C@@H]2C)cc1	·	-1	1	·	-4	-8[16.7 µM]
CC(=O)c1ccc(OCc2cc(C(=O)N3CCCCC3c3cccnc3)no2)cc1 (stereo unspecified)	33*	10	4	-11	-28*	-7
C[C@H](CO)N1C[C@H](C)[C@H](CN(C)C(=O)Cc2cccnc2)Oc2ncc(C#CC3(O)CCCC3)cc2C1=O	·	-1	-2	·	3	-12[16.7 µM]
COc1ccc(C(=O)N/N=C/c2ccccn2)cc1OC	0	-7	·	-2	-29*	-16
Cc1cc(Br)ccc1OCc1nnc(-c2ccccc2)o1	2	3	6	·	2	-51
